Assay results as given in ChEMBL document CHEMBL5252539, “In vitro biological evaluation of new antimycobacterial salicylanilide-tuftsin conjugates” (Eur J Med Chem, 2017).
Values after ≈ are worked out from the molar mass of the structure shown. Active and inactive are the calls of the source. The calls are words filed in the database; no cut-off is given here. *1 amine or outer side, *2 acyl side, *3 side chain or, on linkers, in order; H or OH if unused. Where a SMILES comes first, the peptide text is derived from it. [ ]: non-standard residue; d: D form. The star is where a group is joined. X1 = C/C(=N\OCC(=O)[*:2])c1ccc(N[*:1])cc1; Benzoyl(5-Br-2-OH) = O=C(c1cc(Br)ccc1O)*; Decanoyl = CCCCCCCCCC(=O)*

Experiments:
[1] = Selectivity index, ratio of IC50 for cytotoxicity against mouse bone marrow derived macrophages to MIC for antimycobacterial activity against Mycobacterium tuberculosis H37Rv ATCC 27294; type: toxicity; conditions: read-out: Selectivity Index
Method in brief: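 Murine bone marrow-derived macrophages exposed for 48 h, top concentration 100 µM. Viability read by MTT and IC50 taken from dose-response curves. SI = IC50/MIC against H37Rv.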

[2] = Selectivity index, ratio of IC50 for cytostatic activity against human HepG2 cells to MIC for antimycobacterial activity against Mycobacterium tuberculosis H37Rv ATCC 27294; type: toxicity, cell-based; conditions: read-out: Selectivity Index
Method in brief: (§1)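 MTT assay on MonoMac6 or HepG2 cells after 24 h exposure, top concentration 200 µM. SI = IC50 (µM)/MIC (µM) against H37Rv from the 4-week Sula medium assay.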

[3] = tested on: Mycobacterium tuberculosis; assay: […] antimycobacterial activity against Mycobacterium tuberculosis H37Rv ATCC 27294 infected in human MONO-MAC-6 cells assessed as reduction in colony forming unit at 250 uM for 6 days by colony counting based analysis; type: functional, organism-based; conditions: time 6.0 day
Method in brief: (§2)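 MonoMac6 monolayers infected with H37Rv, then treated with compound at 125 or 250 µM for 3 days. Treatment repeated with fresh compound solution for another 3 days. Intracellular bacteria quantified as CFU against untreated infected cells.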

[4] = Stability of the compound in serum free RPMI-1640 medium containing 2% DMSO at 1 mg/ml after 1 week by reverse phase HPLC analysis; conditions: time 1.0 weeks
Method in brief: (§3)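 Stability followed by analytical RP-HPLC and mass spectrometry under assay conditions: in DMSO at 4 °C over 3 weeks, in serum-free RPMI-1640 at 37 °C over 1 week, and in complete RPMI-1640 at 37 °C over 1 day.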

[5] = tested on: Mycobacterium tuberculosis; assay: Antimycobacterial activity against Mycobacterium tuberculosis H37Rv ATCC 27294 assessed as reduction in colony forming unit after 28 days by serial dilution method; type: functional, organism-based; conditions: time 28.0 day
Method in brief: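 After the 4-week MIC incubation in Sula semisynthetic medium (pH 6.5), growth inhibition confirmed by plating on Löwenstein-Jensen solid medium and counting colony forming units.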

[6] = Cytotoxicity against mouse bone marrow derived macrophages assessed as reduction in cell viability incubated for 48 hrs by MTT assay; type: toxicity, cell-based, Macrophage
Method in brief: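 Murine bone marrow-derived macrophages exposed for 48 h, viability by MTT. Highest concentration tested 100 µM. IC50 taken from dose-response curves.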

MONO-MAC-6 = assay: Cytostatic activity against human MONO-MAC-6 cells assessed as reduction in cell viability incubated for 24 hrs by MTT assay; type: functional, cell-based; conditions: MONO-MAC-6, 24 h
Method in brief: (§4)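 MTT viability assay after 24 h exposure of MonoMac6 human monocytic cells or HepG2 human hepatocellular carcinoma cells. Top concentration 200 μM. IC50 taken from dose-response curves as the concentration reducing viability to 50% of maximal.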

[7] = tested on: Mycobacteroides abscessus; assay: Antimycobacterial activity against Mycobacterium abscessus ATCC 19977 assessed as reduction in colony forming unit after 7 days by serial dilution method; type: functional, organism-based; conditions: time 7.0 day
Method in brief: (§5)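 MIC determined in Sula semisynthetic medium, pH 6.5, 1 week incubation. Growth inhibition confirmed by plating on Löwenstein-Jensen solid medium and counting CFU. Bacteria inoculated without drug served as growth control.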

[8] = tested on: Mycobacterium tuberculosis; assay: […] antimycobacterial activity against Mycobacterium tuberculosis H37Rv ATCC 27294 infected in human MONO-MAC-6 cells assessed as reduction in colony forming unit at 125 uM for 6 days by colony counting based analysis; type: functional, organism-based; conditions: time 6.0 day; method in brief: as §2
[9] = tested on: Mycobacteroides abscessus; assay: Antimycobacterial activity against Mycobacterium abscessus ATCC 19977 assessed as reduction in bacterial growth after 7 days by serial dilution method; type: functional; conditions: ATCC 19977, 168 h, time 7 day; method in brief: as §5
[10] = Stability of the compound in complete RPMI-1640 medium containing 2% DMSO at 1 mg/ml after 24 hrs by reverse phase HPLC analysis; method in brief: as §3
[11] = Selectivity index, ratio of IC50 for cytostatic activity against human MONO-MAC-6 cells to MIC for antimycobacterial activity against Mycobacterium tuberculosis H37Rv ATCC 27294; type: toxicity, cell-based; conditions: read-out: Selectivity Index; method in brief: as §1
HepG2 = assay: Cytostatic activity against human HepG2 cells assessed as reduction in cell viability incubated for 24 hrs by MTT assay; type: functional, cell-based; conditions: HepG2, 24 h; method in brief: as §4
[12] = tested on: Mycobacterium tuberculosis; assay: Antimycobacterial activity against Mycobacterium tuberculosis H37Rv ATCC 27294 assessed as reduction in bacterial growth after 21 days by serial dilution method; type: functional; conditions: H37Rv ATCC 27294, 504 h, time 21 day
Method in brief: (§6)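 Broth MIC in Sula semisynthetic medium, pH 6.5; 4-week incubation, with 21-day values […] where indicated. Drug-free inoculated bacteria served as growth control. MIC also expressed as drug content (µg/mL) = MIC (µM) × average SAL molar mass × number of SAL per conjugate / 1000.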

[13] = Stability of the compound in DMSO at 4 degree C at 2 mM up to 3 weeks by reverse phase HPLC analysis; type: physicochemical; conditions: 504 h, 2000 µM; method in brief: as §3
[14] = Stability in rat liver lysosomal homogenate assessed as drug degradation at 50 uM and measured upto 24 hrs by HPLC-MS analysis; type: ADME, subcellular, Lysosome; conditions: tissue homogenate
Method in brief: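 Conjugates incubated in rat liver lysosomal homogenate. Reaction mixtures sampled at 5 min, 1 h, 2 h, 4 h, 8 h and 24 h and analysed by HPLC-MS (chromatograms and mass spectra) to identify intact conjugate, fragments and cleavage sites.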

[15] = Retention time of the compound by RP-HPLC analysis; type: physicochemical
Method in brief: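 Analytical RP-HPLC on a C18 column (5 μm, 100 Å, 4.6 × 150 mm). Eluent A 0.1% TFA in water, eluent B 0.1% TFA in acetonitrile-water 80:20. Gradient 0% B for 5 min, to 60% B at 15 min, to 100% B at 25 min. Flow 1 mL/min, detection at 220 nm.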

[16] = tested on: Mycobacterium tuberculosis; assay: Antimycobacterial activity against Mycobacterium tuberculosis H37Rv ATCC 27294 assessed as reduction in bacterial growth after 28 days by serial dilution method; type: functional; conditions: H37Rv ATCC 27294, 672 h, time 28 day; method in brief: as §6
[17] = Stability of the compound in Sula's semisynthetic medium containing 10% DMSO assessed as 2-hydroxyacetyl-tuftsin derivative formation at pH 6.5 at 2 mg/ml after 4 weeks at 37 degree C by reverse phase HPLC analysis
Method in brief: (§7)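 Conjugate incubated in Sula semisynthetic medium (pH 6.5) at 37 °C for 4 weeks. Decomposition to free salicylanilide and 2-hydroxyacetyl-tuftsin derivative followed by analytical RP-HPLC and mass spectrometry.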

[18] = Stability of the compound in Sula's semisynthetic medium containing 10% DMSO assessed as free salicylanilide formation at pH 6.5 at 2 mg/ml after 4 weeks at 37 degree C by reverse phase HPLC analysis; method in brief: as §7

SMILES | selectivity ratio [1] | selectivity ratio [2] | Activity [3] | Stability [4] | Activity [5] | IC50 at 48 h [6] [µM] | IC50 (MONO-MAC-6) [µM] | Activity [7] | Activity [8] | MIC [9] [µM] | Stability [10] | selectivity ratio [11] | IC50 (HepG2) [µM] | MIC [12] [µM] | Stability [13] | Stability [14] | Retention_time [15] [min] | MIC [16] [µM] | Stability [17] | Stability [18]
CCCCCCCCCC(=O)NCCCC[C@H](NC(=O)[C@@H]1CCCN1C(=O)[C@H](CCCCN)NC(=O)[C@@H](NC(=O)CO/N=C(\C)c1ccc(NC(=O)c2cc(Br)ccc2O)cc1)[C@@H](C)O)C(=O)NCC(=O)N[C@H](C(=O)N[C@@H](CCCCN)C(=O)N1CCC[C@H]1C(=O)N[C@@H](CCCCN)C(=O)NCC(=O)N[C@H](C(=O)N[C@@H](CCCCN)C(=O)N1CCC[C@H]1C(=O)N[C@@H](CCCCN)C(=O)NCC(=O)N[C@H](C(=O)N[C@@H](CCCCN)C(=O)N1CCC[C@H]1C(=O)N[C@@H](CCCCN)C(=O)NCC(N)=O)[C@@H](C)O)[C@@H](C)O)[C@@H](C)O ({Benzoyl(5-Br-2-OH)}-[X1]TKPK(Decanoyl)GTKPKGTKPKGTKPKG-NH2) | 0.9 | 1.5 | Active | Stable | Active | 71.9 | 24.9 | Active | Active | 76.7 (≈ 200 µg/mL) | Stable | 0.3 | 113 | 76.7 (≈ 200 µg/mL) | Stable | Unstable | 16.4 | – | – | –
C/C(=N\OCC(=O)N[C@H](C(=O)N[C@@H](CCCCN)C(=O)N1CCC[C@H]1C(=O)N[C@@H](CCCCN)C(=O)NCC(=O)N[C@H](C(=O)N[C@@H](CCCCN)C(=O)N1CCC[C@H]1C(=O)N[C@@H](CCCCN)C(=O)NCC(=O)N[C@H](C(=O)N[C@@H](CCCCN)C(=O)N1CCC[C@H]1C(=O)N[C@@H](CCCCN)C(=O)NCC(=O)N[C@H](C(=O)N[C@@H](CCCCN)C(=O)N1CCC[C@H]1C(=O)N[C@@H](CCCCN)C(=O)NCC(N)=O)[C@@H](C)O)[C@@H](C)O)[C@@H](C)O)[C@@H](C)O)c1ccc(NC(=O)c2cc(Br)ccc2O)cc1 ({Benzoyl(5-Br-2-OH)}-[X1]TKPKGTKPKGTKPKGTKPKG-NH2) | 1.2 | 1 | Active | Stable | Active | > 100 | > 200 | Active | Active | 40.8 (≈ 100 µg/mL) | Stable | > 2.5 | 81.9 | – | Stable | Unstable | 14.3 | 81.5 (≈ 200 µg/mL) | Stable | Stable
